The values below come from article PMC3424002 (ACS medicinal chemistry letters, 2012).

Entries after “also recorded” stand apart in the source; their conditions may differ. Some results are limits rather than exact numbers.

One series concerns the target rat mGluR5 (Rattus norvegicus, UniProt P31424). The format is cell-based. Particulars: for effect on IP1 levels / accumulation: in the absence of QA (agonist).
The subject of series [1] is mice. Description: Novel open-field test. Particulars: for locomotor activity / amount of time spent in the center of the novel open-field: i.p. 15 minutes prior to testing; for locomotor activity: Figure 3A; for amount of time spent in the center of the novel open-field: Figure 3B. The format is in vivo, mouse. The gist of the method: (§1)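 Mice received test compound by ip injection 15 min before testing, with each compound compared against its own within-group vehicle cohort. Compounds were suspended in 2% ethanol, 10% Tween 80 and water; one reference NAM was instead dissolved in saline. Prototypical mGluR5 NAMs served as positive controls. There were 10–12 mice per dose, and data are means ± SEM analysed by one-way ANOVA with Bonferroni post hoc test.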

The test system of series [2] is mice. Description: Mouse models of anxiety-like behaviors. The format is in vivo. Particulars: for doses giving statistically significant effects consistent with anxiolysis: i.p., open-field and light-dark box tests.
Series [3] relates to mice. Description: Light-dark box test. The format is in vivo, mouse. Particulars: i.p. 15 minutes prior to testing; for proportion of time spent in the light compartment: Figure 3C; for number of compartment transitions: Figure 3D. In short, it runs like this:
as §1

For series [4], the system named is 63 additional receptors and ion channels. Put plainly: Screening in 63 additional receptors and ion channels. Particulars: 100 nM; any of 63 additional receptors and ion channels. The format is binding.
In series [5] the target is mGluR5 (Rattus norvegicus, UniProt P31424). Put plainly: Displacement of [3H]1. In kind it is binding. Particulars: ratio of Ki values versus 1 (MPEP).
In series [6] the test system is mGluR5. Particulars: 10 mg/kg, mouse brain; cited from earlier work.

Sequence of rat mGluR5 (P31424 21-1203): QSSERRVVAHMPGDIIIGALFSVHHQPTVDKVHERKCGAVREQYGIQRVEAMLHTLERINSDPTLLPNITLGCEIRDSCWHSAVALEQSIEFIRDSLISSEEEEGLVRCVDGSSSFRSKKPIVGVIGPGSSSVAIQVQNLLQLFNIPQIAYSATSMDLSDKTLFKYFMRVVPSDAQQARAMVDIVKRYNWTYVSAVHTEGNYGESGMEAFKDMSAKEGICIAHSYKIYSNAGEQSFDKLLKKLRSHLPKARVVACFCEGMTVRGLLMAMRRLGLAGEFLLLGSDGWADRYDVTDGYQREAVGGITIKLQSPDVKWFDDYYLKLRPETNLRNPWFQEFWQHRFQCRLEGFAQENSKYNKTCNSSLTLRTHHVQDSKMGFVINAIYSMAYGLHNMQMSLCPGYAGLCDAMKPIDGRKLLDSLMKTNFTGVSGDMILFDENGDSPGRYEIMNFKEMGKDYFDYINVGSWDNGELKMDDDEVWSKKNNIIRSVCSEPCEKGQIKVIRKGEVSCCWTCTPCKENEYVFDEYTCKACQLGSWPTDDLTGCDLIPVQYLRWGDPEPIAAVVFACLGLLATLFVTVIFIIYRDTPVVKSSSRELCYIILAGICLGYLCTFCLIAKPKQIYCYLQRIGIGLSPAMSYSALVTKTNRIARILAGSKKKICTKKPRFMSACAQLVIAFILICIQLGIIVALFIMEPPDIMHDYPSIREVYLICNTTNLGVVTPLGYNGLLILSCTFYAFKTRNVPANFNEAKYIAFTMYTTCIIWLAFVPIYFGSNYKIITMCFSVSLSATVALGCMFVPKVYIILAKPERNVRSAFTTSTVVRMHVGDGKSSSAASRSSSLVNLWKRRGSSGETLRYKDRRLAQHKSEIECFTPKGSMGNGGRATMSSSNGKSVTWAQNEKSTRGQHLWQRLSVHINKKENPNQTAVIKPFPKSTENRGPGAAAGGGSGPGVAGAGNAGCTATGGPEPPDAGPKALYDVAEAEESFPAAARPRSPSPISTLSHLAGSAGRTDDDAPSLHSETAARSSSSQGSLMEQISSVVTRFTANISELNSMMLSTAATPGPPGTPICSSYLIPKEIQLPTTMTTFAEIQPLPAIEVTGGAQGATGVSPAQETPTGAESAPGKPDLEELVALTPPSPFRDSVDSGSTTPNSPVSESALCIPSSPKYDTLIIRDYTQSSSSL
Sequence of mGluR5 (Rattus norvegicus, UniProt P31424) (P31424 21-1203): as above

For the compound `N[C@@H](Cn1oc(=O)[nH]c1=O)C(=O)O` [QA, quisqualic acid], the “effect on IP1 levels (agonist)” value at rat mGluR5 (agonist stimulation of mGluR5) was “dose-dependently increased IP1 levels; also recorded: increased IP1 accumulation”.

In the case of `Cc1nc(C#Cc2cccnc2)cs1` [Compound 2, 3-((2-methyl-1,3-thiazol-4-yl)ethynyl)pyridine, reference compound], in the series with mice [1], the locomotor activity result was “dose-dependently increased” and the “amount of time spent in the center of the novel open-field” value (“amount of time spent” for short) is listed as “dose-dependently increased”. Besides, the “effect on IP1 levels / accumulation” value at rat mGluR5 is on record as “potently decreased IP1 levels from baseline; also recorded: dose-dependent inverse agonism”. In the series with mice [2], the “doses giving statistically significant effects consistent with anxiolysis” value is given as 10 mg/kg. In addition, in the series on mice [3], the “proportion of time spent in the light compartment” value (from here on “proportion of time spent”) is on record as “dose-dependently increased” and the “number of compartment transitions” value is reported as “dose-dependently increased”.

`Cc1cccc(C#Cc2cc(F)cc(C#N)c2)n1` [Compound 7i]: the “inhibition of binding at other targets” value in series [4] is listed as less than 13%. Also, in the series with mice [1], the “overall / locomotor activity at the highest tested doses” value (“overall / locomotor activity” for short) was “no corresponding loss of locomotor activity”, the locomotor activity entry was “dose-dependently increased” and the “amount of time spent” value is “dose-dependently increased”. Moreover, the “effect on IP1 levels / accumulation” value on rat mGluR5 is reported as “potently decreased IP1 levels from baseline; also recorded: dose-dependent inverse agonism”. For the same compound, in the series with mice [2], the “anxiolytic effects at the highest tested doses” value (“anxiolytic effects” for short) is “loss of anxiolytic effects” and the “doses giving statistically significant effects consistent with anxiolysis” value came to 0.3 mg/kg. In addition, in the series on mice [3], the “proportion of time spent” value is recorded as “dose-dependently increased” and the “number of compartment transitions” value is recorded as “dose-dependently increased”. At mGluR5 [5], the “fold increase in mGluR5 binding affinity over compound 1” value is listed as “approximately 24 fold”.

Regarding `Cc1cccc(C#Cc2ccccc2)n1` [Compound 1, 2-methyl-6-(phenylethynyl)pyridine, reference compound], in the series on mice [1], the “overall / locomotor activity” value is reported as “no corresponding loss of locomotor activity”, the locomotor activity result was “dose-dependently increased” and the “amount of time spent” value is reported as “dose-dependently increased”. In addition, the mGluR5 receptor occupancy result in the series with mGluR5 [6] is listed as “full”. In addition, at rat mGluR5, the “effect on IP1 levels / accumulation” value is listed as “potently decreased IP1 levels from baseline; also recorded: dose-dependent inverse agonism”. In the series with mice [2], the “anxiolytic effects” value is “loss of anxiolytic effects” and the “doses giving statistically significant effects consistent with anxiolysis” value was in the range of 3 to 30 mg/kg. Further, in the series with mice [3], the “proportion of time spent” value is “dose-dependently increased” and the “number of compartment transitions” value was “dose-dependently increased”.

As for `N#Cc1cc(F)cc(C#Cc2cccc(C#N)n2)c1` [Compound 7j], in the series on mice [1], the “overall / locomotor activity” value was “depression in overall activity”, the locomotor activity result is “dose-dependently increased” and the “amount of time spent” value is recorded as “dose-dependently increased”. For the same compound, the “effect on IP1 levels / accumulation” value on rat mGluR5 is “potently decreased IP1 levels from baseline; also recorded: dose-dependent inverse agonism”. In addition, in the series with mice [2], the “anxiolytic effects” value is reported as “loss of anxiolytic effects” and the “doses giving statistically significant effects consistent with anxiolysis” value lay within 0.1 to 0.3 mg/kg. Moreover, in the series with mice [3], the “proportion of time spent” value is recorded as “dose-dependently increased” and the “number of compartment transitions” value is reported as “dose-dependently increased”.
